Data published in ChEMBL document CHEMBL2385063, “Identification of 2-(2-(1-naphthoyl)-8-fluoro-3,4-dihydro-1H-pyrido[4,3-b]indol-5(2H)-yl)acetic acid (setipiprant/ACT-129968), a potent, selective, and orally bioavailable chemoattractant receptor-homologous molecule expressed on Th2 cells (CRTH2) antagonist” (J Med Chem, 2013).

The compounds below were run against T1, Thromboxane A2 receptor (Homo sapiens, UniProt P21731) (assay: Antagonist activity at human prostanoid TP2 receptor expressed in HEK293 cells assessed as inhibition of calcium flux after 30 to 40 mins by FLIPR assay).
T1 sequence (P21731 whole entry): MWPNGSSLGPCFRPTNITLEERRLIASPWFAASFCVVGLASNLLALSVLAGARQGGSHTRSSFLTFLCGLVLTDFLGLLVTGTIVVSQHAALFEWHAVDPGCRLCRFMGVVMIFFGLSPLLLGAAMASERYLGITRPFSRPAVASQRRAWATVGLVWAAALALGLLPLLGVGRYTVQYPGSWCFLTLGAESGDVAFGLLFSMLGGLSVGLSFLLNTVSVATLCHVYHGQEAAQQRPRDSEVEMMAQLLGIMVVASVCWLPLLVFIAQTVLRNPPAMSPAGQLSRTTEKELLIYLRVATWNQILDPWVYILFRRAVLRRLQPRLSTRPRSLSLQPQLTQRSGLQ
Format: functional, cell-based

Row | SMILES | IC50 [µM]
1 | O=C(O)Cn1c2c(c3cc(F)cc(Cl)c31)CN(C(=O)c1cccc3ccccc13)CC2 | > 25
2 | CCc1ccc(-c2ccc(C(=O)N3CCc4c(c5ccccc5n4CC(=O)O)C3)cc2)cc1 | > 25

Further lines, results first:

Row | IC50 [µM] | SMILES
3 | > 25 | O=C(O)Cn1c2c(c3cc(F)ccc31)CN(C(=O)c1cccc(Cl)c1)CC2
4 | > 25 | O=C(O)Cn1c2c(c3cc(F)ccc31)CN(C(=O)c1cccs1)CC2
5 | > 25 | Cc1ccc2c(c1)c1c(n2CC(=O)O)CCN(C(=O)c2cccc3ccccc23)C1

These compounds were tested against T2, Prostaglandin E2 receptor EP4 subtype (Homo sapiens, UniProt P35408) (assay: Inhibition of beta-arrestin binding to recombinant human prostanoid EP4 receptor expressed in HEK293 cell membranes by beta-lactamase complementation assay).
T2 sequence (P35408 whole entry): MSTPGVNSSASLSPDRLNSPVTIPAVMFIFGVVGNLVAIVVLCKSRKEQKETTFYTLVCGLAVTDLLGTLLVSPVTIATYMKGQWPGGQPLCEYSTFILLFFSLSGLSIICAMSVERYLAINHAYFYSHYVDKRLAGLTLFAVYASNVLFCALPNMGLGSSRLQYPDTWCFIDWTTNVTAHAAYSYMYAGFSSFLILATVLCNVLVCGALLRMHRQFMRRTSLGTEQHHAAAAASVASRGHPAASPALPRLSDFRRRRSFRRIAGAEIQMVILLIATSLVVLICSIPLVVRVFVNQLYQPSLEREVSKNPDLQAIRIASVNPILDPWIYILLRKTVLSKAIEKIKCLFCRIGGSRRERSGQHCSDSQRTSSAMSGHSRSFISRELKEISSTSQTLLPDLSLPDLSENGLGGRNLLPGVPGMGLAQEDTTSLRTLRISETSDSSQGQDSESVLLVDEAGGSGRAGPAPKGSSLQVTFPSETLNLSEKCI

Row | SMILES | IC50 [µM]
6 | O=C(O)Cn1c2c(c3cc(F)cc(Cl)c31)CN(C(=O)c1cccc3ccccc13)CC2 | > 10
7 | CCc1ccc(-c2ccc(C(=O)N3CCc4c(c5ccccc5n4CC(=O)O)C3)cc2)cc1 | > 10

The remaining lines, values ahead:

Row | IC50 [µM] | SMILES
8 | > 10 | O=C(O)Cn1c2c(c3cc(F)ccc31)CN(C(=O)c1cccc(Cl)c1)CC2
9 | > 10 | O=C(O)Cn1c2c(c3cc(F)ccc31)CN(C(=O)c1cccs1)CC2
10 | > 10 | Cc1ccc2c(c1)c1c(n2CC(=O)O)CCN(C(=O)c2cccc3ccccc23)C1

What follows are compounds tested against Prostaglandin E2 receptor EP2 subtype (Homo sapiens, UniProt P43116) (assay: Inhibition of beta-arrestin binding to recombinant human prostanoid EP2 receptor expressed in HEK293 cell membranes by beta-lactamase complementation assay).
Sequence of Prostaglandin E2 receptor EP2 subtype (P43116 whole entry): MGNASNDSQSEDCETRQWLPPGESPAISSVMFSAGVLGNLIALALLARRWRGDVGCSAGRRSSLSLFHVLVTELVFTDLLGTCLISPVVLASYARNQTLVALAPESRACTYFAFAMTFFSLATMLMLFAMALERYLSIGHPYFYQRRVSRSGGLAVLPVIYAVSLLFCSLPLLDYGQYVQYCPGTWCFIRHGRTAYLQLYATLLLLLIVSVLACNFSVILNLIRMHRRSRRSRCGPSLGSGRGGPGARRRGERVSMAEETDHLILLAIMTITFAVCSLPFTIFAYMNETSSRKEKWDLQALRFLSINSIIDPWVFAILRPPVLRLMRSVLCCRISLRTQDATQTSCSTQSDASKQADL

Row | SMILES | IC50 [µM]
11 | O=C(O)Cn1c2c(c3cc(F)cc(Cl)c31)CN(C(=O)c1cccc3ccccc13)CC2 | 2.7
12 | CCc1ccc(-c2ccc(C(=O)N3CCc4c(c5ccccc5n4CC(=O)O)C3)cc2)cc1 | 6.4

The next lines start with the values.

Row | IC50 [µM] | SMILES
13 | > 10 | O=C(O)Cn1c2c(c3cc(F)ccc31)CN(C(=O)c1cccc(Cl)c1)CC2
14 | > 10 | O=C(O)Cn1c2c(c3cc(F)ccc31)CN(C(=O)c1cccs1)CC2
15 | > 10 | Cc1ccc2c(c1)c1c(n2CC(=O)O)CCN(C(=O)c2cccc3ccccc23)C1

The compounds below were run against T2, Prostaglandin E2 receptor EP4 subtype (assay: Displacement of [3H]PGE2 from recombinant human prostanoid EP4 receptor expressed in HEK293 cell membranes after 90 mins by scintillation counting analysis).

Row | SMILES | IC50 [µM]
16 | O=C(O)Cn1c2c(c3cc(F)cc(Cl)c31)CN(C(=O)c1cccc3ccccc13)CC2 | > 10
17 | CCc1ccc(-c2ccc(C(=O)N3CCc4c(c5ccccc5n4CC(=O)O)C3)cc2)cc1 | > 10

Next, values leading:

Row | IC50 [µM] | SMILES
18 | > 10 | O=C(O)Cn1c2c(c3cc(F)ccc31)CN(C(=O)c1cccc(Cl)c1)CC2
19 | > 10 | O=C(O)Cn1c2c(c3cc(F)ccc31)CN(C(=O)c1cccs1)CC2
20 | > 10 | Cc1ccc2c(c1)c1c(n2CC(=O)O)CCN(C(=O)c2cccc3ccccc23)C1

Species on record: Homo sapiens
Experiment: Selectivity factor, ratio of IC50 for recombinant human prostanoid DP1 receptor to IC50 for recombinant human CRTH2 receptor
How it was run: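 hDP₁ IC₅₀ came from competitive [³H]PGD₂ binding on CHO cells stably overexpressing recombinant hDP₁. hCRTh2 IC₅₀ came from [³H]PGD₂ (2.5 nM) displacement on membranes of HEK-293 cells stably expressing hCRTh2, incubated 90 min at room temperature, filtered and counted. f_Sel = IC₅₀(hDP₁)/IC₅₀(hCRTh2).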

Row | SMILES | Ratio IC50
21 | O=C(O)Cn1c2c(c3cc(F)cc(Cl)c31)CN(C(=O)c1cccc3ccccc13)CC2 | 4.1
22 | CCc1ccc(-c2ccc(C(=O)N3CCc4c(c5ccccc5n4CC(=O)O)C3)cc2)cc1 | 195

Now from value to compound:

Row | Ratio IC50 | SMILES
23 | > 1100 | O=C(O)Cn1c2c(c3cc(F)ccc31)CN(C(=O)c1cccc(Cl)c1)CC2
24 | > 2500 | O=C(O)Cn1c2c(c3cc(F)ccc31)CN(C(=O)c1cccs1)CC2
25 | 540 | Cc1ccc2c(c1)c1c(n2CC(=O)O)CCN(C(=O)c2cccc3ccccc23)C1

The compounds below were run against T3, Prostaglandin D2 receptor 2 (Homo sapiens, UniProt Q9Y5Y4) (assay: Displacement of [3H]PGD2 from recombinant human CRTH2 receptor expressed in HEK293 cell membranes after 90 mins by scintillation counting analysis in presence of human serum albumin).
T3 sequence (Q9Y5Y4 whole entry): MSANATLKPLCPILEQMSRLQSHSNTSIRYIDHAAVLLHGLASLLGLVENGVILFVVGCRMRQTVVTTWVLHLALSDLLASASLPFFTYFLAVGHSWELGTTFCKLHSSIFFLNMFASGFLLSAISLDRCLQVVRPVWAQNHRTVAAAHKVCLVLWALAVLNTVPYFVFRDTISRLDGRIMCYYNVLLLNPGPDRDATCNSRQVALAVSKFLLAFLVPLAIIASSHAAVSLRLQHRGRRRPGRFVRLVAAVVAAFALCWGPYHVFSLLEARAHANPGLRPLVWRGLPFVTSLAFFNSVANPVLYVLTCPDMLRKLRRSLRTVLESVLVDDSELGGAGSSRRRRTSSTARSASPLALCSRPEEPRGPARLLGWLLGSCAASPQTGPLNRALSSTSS
How it was run: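 Same hCRTH2 HEK293 membrane [3H]PGD2 (2.5 nM) displacement, 90 min at room temperature, with 0.5% human serum albumin added to the assay buffer; scintillation counting.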

Row | IC50 [µM] | SMILES
26 | 0.06 | O=C(O)Cn1c2c(c3cc(F)ccc31)CN(C(=O)c1cccc(Cl)c1)CC2
27 | 0.53 | O=C(O)Cn1c2c(c3cc(F)cc(Cl)c31)CN(C(=O)c1cccc3ccccc13)CC2
28 | 0.012 | O=C(O)Cn1c2c(c3cc(F)ccc31)CN(C(=O)c1cccs1)CC2
29 | 0.19 | Cc1ccc2c(c1)c1c(n2CC(=O)O)CCN(C(=O)c2cccc3ccccc23)C1

What follows are compounds tested against T3, Prostaglandin D2 receptor 2 (assay: Displacement of [3H]PGD2 from recombinant human CRTH2 receptor expressed in HEK293 cell membranes after 90 mins by scintillation counting analysis).
How it was run: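 Membranes from HEK293 cells expressing hCRTH2 (80 μg protein/well) in Tris pH 7.4 buffer with NaCl, EDTA, 0.1% BSA were incubated with 2.5 nM [3H]PGD2 for 90 min at room temperature. Nonspecific binding was defined with 10 μM PGD2. Samples were filtered on PEI-soaked GF/C and read by scintillation counting.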

Row | SMILES | IC50 [µM]
30 | O=C(O)Cn1c2c(c3cc(F)cc(Cl)c31)CN(C(=O)c1cccc3ccccc13)CC2 | 0.07
31 | CCc1ccc(-c2ccc(C(=O)N3CCc4c(c5ccccc5n4CC(=O)O)C3)cc2)cc1 | 0.004

Next, values leading:

Row | IC50 [µM] | SMILES
32 | 0.009 | O=C(O)Cn1c2c(c3cc(F)ccc31)CN(C(=O)c1cccc(Cl)c1)CC2
33 | 0.004 | O=C(O)Cn1c2c(c3cc(F)ccc31)CN(C(=O)c1cccs1)CC2
34 | 0.005 | Cc1ccc2c(c1)c1c(n2CC(=O)O)CCN(C(=O)c2cccc3ccccc23)C1

These compounds were tested against T4, Prostaglandin G/H synthase 1 (Ovis aries) (UniProt P05979) (assay: […] at ovine COX-1 at 10 uM relative to control).
T4 sequence (whole entry): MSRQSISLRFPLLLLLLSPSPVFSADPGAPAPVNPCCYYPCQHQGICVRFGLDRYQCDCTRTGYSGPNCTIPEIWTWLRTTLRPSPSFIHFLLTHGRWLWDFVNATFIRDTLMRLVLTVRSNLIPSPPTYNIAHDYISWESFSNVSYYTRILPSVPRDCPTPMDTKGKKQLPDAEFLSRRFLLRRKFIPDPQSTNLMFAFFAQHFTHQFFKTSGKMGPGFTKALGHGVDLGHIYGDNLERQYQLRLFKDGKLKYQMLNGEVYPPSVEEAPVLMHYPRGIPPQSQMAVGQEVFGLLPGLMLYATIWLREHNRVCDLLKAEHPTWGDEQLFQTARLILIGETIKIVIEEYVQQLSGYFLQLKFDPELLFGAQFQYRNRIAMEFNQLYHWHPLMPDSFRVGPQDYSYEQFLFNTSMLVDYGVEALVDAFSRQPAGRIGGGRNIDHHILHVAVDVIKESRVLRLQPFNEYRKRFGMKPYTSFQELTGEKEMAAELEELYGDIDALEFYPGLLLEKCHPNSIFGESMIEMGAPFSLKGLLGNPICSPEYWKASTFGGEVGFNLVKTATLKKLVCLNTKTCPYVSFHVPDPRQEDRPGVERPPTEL
Design: scale not given: the % may be the effect or the level left
How it was run: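 Ovine COX-1 activity measured with a commercial kit, following the manufacturer's protocol. Compounds were tested in duplicate at 10 μM final concentration. Activity is expressed as inhibition relative to control.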

Row | SMILES | Activity [%]
35 | O=C(O)Cn1c2c(c3cc(F)cc(Cl)c31)CN(C(=O)c1cccc3ccccc13)CC2 | < 30
36 | CCc1ccc(-c2ccc(C(=O)N3CCc4c(c5ccccc5n4CC(=O)O)C3)cc2)cc1 | < 30

Second part, the compound after the results:

Row | Activity [%] | SMILES
37 | < 30 | O=C(O)Cn1c2c(c3cc(F)ccc31)CN(C(=O)c1cccc(Cl)c1)CC2
38 | < 30 | O=C(O)Cn1c2c(c3cc(F)ccc31)CN(C(=O)c1cccs1)CC2
39 | < 30 | Cc1ccc2c(c1)c1c(n2CC(=O)O)CCN(C(=O)c2cccc3ccccc23)C1

These compounds were tested against T5, Prostaglandin D2 receptor (Homo sapiens, UniProt Q13258) (assay: Displacement of [3H]PGD2 from recombinant human prostanoid DP1 receptor expressed in CHO cells after 90 mins by scintillation counting analysis).
T5 sequence (Q13258 whole entry): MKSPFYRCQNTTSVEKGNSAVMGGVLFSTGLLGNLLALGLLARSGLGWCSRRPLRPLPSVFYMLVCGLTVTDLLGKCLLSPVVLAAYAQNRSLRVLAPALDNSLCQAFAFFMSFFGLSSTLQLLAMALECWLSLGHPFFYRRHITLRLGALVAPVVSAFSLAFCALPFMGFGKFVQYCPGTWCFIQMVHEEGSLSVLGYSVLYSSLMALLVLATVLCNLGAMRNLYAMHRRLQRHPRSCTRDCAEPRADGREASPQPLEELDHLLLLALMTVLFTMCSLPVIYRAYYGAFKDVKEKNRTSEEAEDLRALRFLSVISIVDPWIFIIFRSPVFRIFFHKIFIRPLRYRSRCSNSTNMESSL
Format: cell-based
How it was run: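 Competitive binding with CHO cells stably expressing high levels of recombinant hDP1, using [3H]PGD2 as ligand; IC50 reported.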

Row | SMILES | IC50 [µM]
40 | O=C(O)Cn1c2c(c3cc(F)cc(Cl)c31)CN(C(=O)c1cccc3ccccc13)CC2 | 0.31
41 | CCc1ccc(-c2ccc(C(=O)N3CCc4c(c5ccccc5n4CC(=O)O)C3)cc2)cc1 | 0.78

Other lines, results leading:

Row | IC50 [µM] | SMILES
42 | > 10 | O=C(O)Cn1c2c(c3cc(F)ccc31)CN(C(=O)c1cccc(Cl)c1)CC2
43 | > 10 | O=C(O)Cn1c2c(c3cc(F)ccc31)CN(C(=O)c1cccs1)CC2
44 | 2.7 | Cc1ccc2c(c1)c1c(n2CC(=O)O)CCN(C(=O)c2cccc3ccccc23)C1
